{"data": "Published values from different studies", "effect on": "parasite growth", "note": "Each line is one published result; the experiments were not run side by side. pIC50: −log10 of the molar value."}
{"SMILES": "C[C@@H]1[C@H](O)[C@@H](C)/C=C/C=C/C=C/C=C/C=C/C=C/C=C/[C@H](O[C@@H]2O[C@H](C)[C@@H](O)[C@H](N)[C@@H]2O)C[C@@H]2O[C@](O)(C[C@@H](O)C[C@@H](O)[C@H](O)CC[C@@H](O)C[C@@H](O)CC(=O)O[C@H]1C)C[C@H](O)[C@H]2C(=O)O", "organism": "Leishmania amazonensis", "conditions": "72 h, promastigote", "measurement": "IC50", "result": "0.06 µg/mL"}
{"SMILES": "CC(C)(C)CC(C)(C)Nc1c(-c2cccs2)nc2ncccn12", "organism": "Leishmania amazonensis", "assay": "MTT", "conditions": "72 h, promastigote", "measurement": "pIC50", "result": "< 4.00"}
{"SMILES": "C=C1C[C@@]23CC[C@H]4[C@@](C)(CCC[C@@]4(C)C(=O)O)[C@@H]2CC[C@@H]1C3", "organism": "Leishmania amazonensis", "conditions": "72 h, promastigote", "measurement": "IC50", "result": "28 µg/mL"}
{"SMILES": "CC(C)(C)CC(C)(C)Nc1c(-c2cccc([N+](=O)[O-])c2)nc2ncccn12", "organism": "Leishmania amazonensis", "assay": "MTT", "conditions": "72 h, promastigote", "measurement": "pIC50", "result": "< 4.00"}
{"SMILES": "Oc1ccc(/C=C/c2cc(O)cc(O)c2)cc1", "organism": "Leishmania amazonensis", "assay": "imaging", "conditions": "48 h, intracellular, amastigote", "measurement": "pIC50", "result": 4.85}
{"SMILES": "CC(C)(C)CC(C)(C)Nc1c(-c2cccnc2)nc2ncccn12", "organism": "Leishmania amazonensis", "assay": "MTT", "conditions": "72 h, promastigote", "measurement": "pIC50", "result": "< 4.00"}
{"SMILES": "COc1ccc([S+]([O-])c2ccc(C)cc2)c(OC)c1OC (stereo not drawn)", "organism": "Leishmania braziliensis", "assay": "MTT", "conditions": "24 h, promastigote", "measurement": "pIC50", "result": 4.17}
{"SMILES": "C=C1CC[C@@H]2C(C)(C)CCC[C@@]2(C)[C@@H]1CC/C(C)=C/C(=O)OC", "organism": "Leishmania amazonensis", "conditions": "72 h, promastigote", "measurement": "IC50", "result": "6 µg/mL"}
{"SMILES": "COc1ccc(Sc2ccc(OC)c(OC)c2OC)cc1", "organism": "Leishmania braziliensis", "assay": "MTT", "conditions": "24 h, promastigote", "measurement": "pIC50", "result": 4.55}
{"SMILES": "COc1cc(O)c(CC=C(C)C)c(O)c1C(=O)/C=C/c1ccc(O)cc1", "organism": "Leishmania amazonensis", "assay": "MTT", "conditions": "72 h, promastigote", "measurement": "pIC50", "result": 4.33}
{"SMILES": "CC(C)(C)CC(C)(C)Nc1c(-c2ccccc2)nc2ncccn12", "organism": "Leishmania amazonensis", "assay": "MTT", "conditions": "72 h, promastigote", "measurement": "pIC50", "result": 4.30}
{"SMILES": "COc1ccc(Sc2ccccc2)c(OC)c1OC", "organism": "Leishmania braziliensis", "assay": "MTT", "conditions": "promastigote", "measurement": "pIC50", "result": 4.85}
